Results as given in ChEMBL document CHEMBL1144121, “Umbelliferone analogues and their potential to inhibit Benzo(a)pyrene- and hydrogen peroxide-induced mutations” (J Nat Prod, 1999).

What was measured:
Salmonella typhimurium [1] = experiment: Antimutagenic activity in Salmonella Typhimurium TA100 assessed as protection against benzo[a]pyrene-induced mutation at 8 ug/plate after 2 days by modified Ames test; type: functional, Salmonella enterica subsp. enterica serovar Typhimurium; conditions: at 8 µg/plate
Salmonella typhimurium [2] = experiment: Antimutagenic activity in Salmonella Typhimurium TA102 assessed as protection against hydrogen peroxide-induced mutation at 8 ug/plate after 2 days by modified Ames test; type: functional, Salmonella enterica subsp. enterica serovar Typhimurium; conditions: at 8 µg/plate
Salmonella typhimurium [3] = experiment: Antimutagenic activity in Salmonella Typhimurium TA100 assessed as protection against benzo[a]pyrene-induced mutation at 4 ug/plate after 2 days by modified Ames test; type: functional, Salmonella enterica subsp. enterica serovar Typhimurium
How it was run: (§1)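 S. typhimurium TA100 grown 15 h at 37 °C in Oxoid Nutrient Broth No. 2 with shaking to about (1-2) × 10^8 cells/mL. Culture in histidine/biotin-supplemented top agar with 5 μg benzo(a)pyrene plus 50 μL S9 and test compound. Plated on Vogel-Bonner E medium, 37 °C for 2 days. His+ revertants scored on 3 plates, averaged, and % protection taken relative to mutagen minus spontaneous revertants.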

Salmonella typhimurium [4] = experiment: Antimutagenic activity in Salmonella Typhimurium TA102 assessed as protection against hydrogen peroxide-induced mutation at 4 ug/plate after 2 days by modified Ames test; type: functional, Salmonella enterica subsp. enterica serovar Typhimurium; conditions: at 4 µg/plate
Salmonella typhimurium [5] = experiment: Antimutagenic activity in Salmonella Typhimurium TA100 assessed as protection against benzo[a]pyrene-induced mutation at 16 ug/plate after 2 days by modified Ames test; type: functional, Salmonella enterica subsp. enterica serovar Typhimurium; conditions: at 16 µg/plate
Salmonella typhimurium [6] = experiment: Antimutagenic activity in Salmonella Typhimurium TA102 assessed as protection against hydrogen peroxide-induced mutation at 2 ug/plate after 2 days by modified Ames test; type: functional, Salmonella enterica subsp. enterica serovar Typhimurium
How it was run: as §1, with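 “typhimurium TA102” for “typhimurium TA100”, “with 100” for “with 5”, “μg hydrogen peroxide” for “μg benzo(a)pyrene plus 50 μL S9”, “to mutagen-induced revertants” for “to mutagen”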

Salmonella typhimurium [7] = experiment: Antimutagenic activity in Salmonella Typhimurium TA100 assessed as protection against benzo[a]pyrene-induced mutation at 32 ug/plate after 2 days by modified Ames test; type: functional, Salmonella enterica subsp. enterica serovar Typhimurium; conditions: at 32 µg/plate
Salmonella typhimurium [8] = experiment: Antimutagenic activity in Salmonella Typhimurium TA100 assessed as protection against benzo[a]pyrene-induced mutation at 2 ug/plate after 2 days by modified Ames test; type: functional, Salmonella enterica subsp. enterica serovar Typhimurium; how it was run: as §1
Salmonella typhimurium [9] = experiment: Antimutagenic activity in Salmonella Typhimurium TA102 assessed as protection against hydrogen peroxide-induced mutation at 1 ug/plate after 2 days by modified Ames test; type: functional, Salmonella enterica subsp. enterica serovar Typhimurium
How it was run: as §1, with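 “typhimurium TA102” for “typhimurium TA100”, “with 100” for “with 5”, “μg hydrogen peroxide” for “μg benzo(a)pyrene plus 50 μL S9”, “to mutagen-induced revertants” for “to mutagen”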

[10] = Cytotoxicity against Salmonella Typhimurium TA100 assessed as maximum non-toxic concentrations after 15 hrs by ELISA; conditions: salmonella enterica subsp. enterica serovar typhimurium, Salmonella Typhimurium TA100 bacteria

In the case of `CC1(C)C=Cc2c(ccc3ccc(=O)oc23)O1` [SESALIN], the Activity (Salmonella typhimurium [1]) is reported as 8%, the Activity (Salmonella typhimurium [2]) is reported as 22% and the Activity (Salmonella typhimurium [3]) is reported as 1%. For the same compound, the Activity (Salmonella typhimurium [4]) was 8%, the Activity (Salmonella typhimurium [5]) was 20% and the Activity (Salmonella typhimurium [6]) was 0%.

In the case of `O=c1ccc2ccc(O)cc2o1` [UMBELLIFERONE], the Activity (Salmonella typhimurium [1]) is reported as 22%, the Activity (Salmonella typhimurium [2]) is reported as 28% and the Activity (Salmonella typhimurium [3]) is reported as 10%. It also gave an Activity (Salmonella typhimurium [4]) of 13%, an Activity (Salmonella typhimurium [5]) of 39% and an Activity (Salmonella typhimurium [6]) of 7%.

Compound `CC1=CC[C@@H](O)C(C)(C)[C@H]1CC/C(C)=C/COc1ccc2ccc(=O)oc2c1` has an Activity (Salmonella typhimurium [7]) of 45%.

Work on `COc1ccc2ccc(=O)oc2c1` [HERNIARIN] yielded an Activity (Salmonella typhimurium [1]) of 36%, an Activity (Salmonella typhimurium [8]) of 21% and an Activity (Salmonella typhimurium [3]) of 28%. The Activity (Salmonella typhimurium [4]) was 11%, the Activity (Salmonella typhimurium [6]) was 10% and the Activity (Salmonella typhimurium [9]) was 0%.

`O=c1ccc2ccc(OCC3CCCCC3)cc2o1` [UMBELLIFERONECYCLOHEXYLMETHYL ETHER] gave an Activity (Salmonella typhimurium [1]) of 44%, an MNTC at 15 h [10] of 16 µg/mL and an Activity (Salmonella typhimurium [2]) of 39%. The Activity (Salmonella typhimurium [3]) was 33%, the Activity (Salmonella typhimurium [4]) was 5% and the Activity (Salmonella typhimurium [5]) was 54%. For the same compound, the Activity (Salmonella typhimurium [6]) was 0%.

In the case of `CC(C)=CCOc1ccc2ccc(=O)oc2c1` [7-PRENYLOXYCOUMARIN], the Activity (Salmonella typhimurium [1]) is reported as 36%, the Activity (Salmonella typhimurium [8]) is reported as 19% and the Activity (Salmonella typhimurium [3]) is reported as 29%. It also gave an Activity (Salmonella typhimurium [4]) of 17%, an Activity (Salmonella typhimurium [6]) of 14% and an Activity (Salmonella typhimurium [9]) of 9%.

In the case of `C#CC(C)(C)Oc1ccc2ccc(=O)oc2c1`, the Activity (Salmonella typhimurium [1]) is reported as 25%, the Activity (Salmonella typhimurium [8]) is reported as 10% and the Activity (Salmonella typhimurium [3]) is reported as 15%. For the same compound, the Activity (Salmonella typhimurium [4]) was 11%, the Activity (Salmonella typhimurium [6]) was 0% and the Activity (Salmonella typhimurium [9]) was 0%.
